Laboratory results taken from ChEMBL document CHEMBL2331093, “Synthesis and biological evaluation of novel propargyl amines as potential fluorine-18 labeled radioligands for detection of MAO-B activity” (Bioorg Med Chem, 2013).

How the values were obtained:
Plasma [1] = experiment: Metabolic stability in cynomolgus monkey plasma assessed as metabolite M2 retention time at 168 MBq, iv by HPLC analysis; assay type: ADME, organism-based, Macaca fascicularis; settings: in vivo
[2] = Drug uptake in human hippocampus at 4 MBq/200 ml after 90 mins by in vitro autoradiography in presence of MAO-B inhibitor rasagiline; assay type: ADME, tissue-based; settings: 1.5 h
Procedure, shortened: (§1)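 In vitro autoradiography with the fluorine-18 labeled radioligand on human postmortem brain tissue sections.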

[3] = Drug uptake in human thalamus at 4 MBq/200 ml after 90 mins by in vitro autoradiography in presence of MAO-B inhibitor L-deprenyl; assay type: ADME, tissue-based; settings: 1.5 h; procedure, shortened: as §1
[4] = Metabolic stability in cynomolgus monkey plasma assessed as parent compound at 168 MBq, iv after 120 mins by HPLC analysis; assay type: ADME, organism-based, Macaca fascicularis; settings: read-out: Stability
[5] = Drug uptake in human thalamus at 4 MBq/200 ml after 90 mins by in vitro autoradiography in presence of MAO-A ligand pirlindole; assay type: ADME, tissue-based; settings: 1.5 h; procedure, shortened: as §1
[6] = Drug uptake in human putamen at 4 MBq/200 ml after 90 mins by in vitro autoradiography in presence of MAO-A ligand pirlindole; assay type: ADME, tissue-based; settings: 1.5 h; procedure, shortened: as §1
[7] = Drug uptake in cynomolgus monkey striatum at 168 MBq, iv by PET imaging; assay type: ADME, organism-based, Macaca fascicularis; settings: in vivo
Procedure, shortened: (§2)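 PET brain imaging in a cynomolgus monkey after injection of the fluorine-18 labeled radioligand; regional radioactivity uptake expressed as %SUV over time post injection.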

[8] = Drug uptake in human hippocampus at 4 MBq/200 ml after 90 mins by in vitro autoradiography; assay type: ADME, tissue-based; settings: 1.5 h; procedure, shortened: as §1
[9] = Drug uptake in cynomolgus monkey cortex at 168 MBq, iv by PET imaging; assay type: ADME, organism-based, Macaca fascicularis; settings: in vivo; procedure, shortened: as §2
[10] = Drug uptake in human caudate nucleus at 4 MBq/200 ml after 90 mins by in vitro autoradiography in presence of MAO-B inhibitor L-deprenyl; assay type: ADME, tissue-based; settings: 1.5 h; procedure, shortened: as §1
Brain = experiment: Drug uptake in cynomolgus monkey brain at 168 MBq, iv by PET imaging; assay type: ADME, organism-based, Macaca fascicularis; settings: in vivo; procedure, shortened: as §2
[11] = Drug uptake in human putamen at 4 MBq/200 ml after 90 mins by in vitro autoradiography; assay type: ADME, tissue-based; settings: 1.5 h; procedure, shortened: as §1
[12] = Drug uptake in human thalamus at 4 MBq/200 ml after 90 mins by in vitro autoradiography in presence of MAO-B inhibitor rasagiline; assay type: ADME, tissue-based; settings: 1.5 h; procedure, shortened: as §1
[13] = Drug uptake in human hippocampus at 4 MBq/200 ml after 90 mins by in vitro autoradiography in presence of MAO-B inhibitor L-deprenyl; assay type: ADME, tissue-based; settings: 1.5 h; procedure, shortened: as §1
[14] = Metabolic stability in cynomolgus monkey plasma assessed as parent compound at 168 MBq, iv after 45 mins by HPLC analysis; assay type: ADME, organism-based, Macaca fascicularis; settings: read-out: Stability
[15] = Drug uptake in human thalamus at 4 MBq/200 ml after 90 mins by in vitro autoradiography; assay type: ADME, tissue-based; settings: 1.5 h; procedure, shortened: as §1
[16] = Drug uptake in human caudate nucleus at 4 MBq/200 ml after 90 mins by in vitro autoradiography in presence of MAO-A ligand pirlindole; assay type: ADME, tissue-based; settings: 1.5 h; procedure, shortened: as §1
[17] = Drug uptake in human putamen at 4 MBq/200 ml after 90 mins by in vitro autoradiography in presence of MAO-B inhibitor rasagiline; assay type: ADME, tissue-based; settings: 1.5 h; procedure, shortened: as §1
[18] = Drug uptake in human caudate nucleus at 4 MBq/200 ml after 90 mins by in vitro autoradiography in presence of MAO-B inhibitor rasagiline; assay type: ADME, tissue-based; settings: 1.5 h; procedure, shortened: as §1
[19] = Drug uptake in cynomolgus monkey cerebellum at 168 MBq, iv by PET imaging; assay type: ADME, organism-based, Macaca fascicularis; settings: in vivo; procedure, shortened: as §2
[20] = Drug uptake in human caudate nucleus at 4 MBq/200 ml after 90 mins by in vitro autoradiography; assay type: ADME, tissue-based; settings: 1.5 h; procedure, shortened: as §1
Plasma [21] = experiment: Metabolic stability in cynomolgus monkey plasma assessed as metabolite M5 retention time at 168 MBq, iv by HPLC analysis; assay type: ADME, organism-based, Macaca fascicularis; settings: in vivo
[22] = Drug uptake in human putamen at 4 MBq/200 ml after 90 mins by in vitro autoradiography in presence of MAO-B inhibitor L-deprenyl; assay type: ADME, tissue-based; settings: 1.5 h; procedure, shortened: as §1
Thalamus = experiment: Drug uptake in cynomolgus monkey thalamus at 168 MBq, iv by PET imaging; assay type: ADME, organism-based, Macaca fascicularis; settings: in vivo; procedure, shortened: as §2
Plasma [23] = experiment: Metabolic stability in cynomolgus monkey plasma assessed as metabolite M4 retention time at 168 MBq, iv by HPLC analysis; assay type: ADME, organism-based, Macaca fascicularis; settings: in vivo
[24] = Drug uptake in human hippocampus at 4 MBq/200 ml after 90 mins by in vitro autoradiography in presence of MAO-A ligand pirlindole; assay type: ADME, tissue-based; settings: 1.5 h; procedure, shortened: as §1
Plasma [25] = experiment: Metabolic stability in cynomolgus monkey plasma assessed as metabolite M3 retention time at 168 MBq, iv by HPLC analysis; assay type: ADME, organism-based, Macaca fascicularis; settings: in vivo
Plasma [26] = experiment: Metabolic stability in cynomolgus monkey plasma assessed as metabolite M1 retention time at 168 MBq, iv by HPLC analysis; assay type: ADME, organism-based, Macaca fascicularis; settings: in vivo
[27] = Drug uptake in human basal ganglia at 4 MBq/200 ml after 90 mins by in vitro autoradiography; assay type: ADME; settings: 1.5 h; procedure, shortened: as §1
Cortex [28] = experiment: Drug uptake in human cortex at 4 MBq/200 ml after 90 mins by in vitro autoradiography; assay type: ADME, tissue-based; settings: 1.5 h; procedure, shortened: as §1
Cortex [29] = experiment: Drug uptake in human cortex at 4 MBq/200 ml after 90 mins by in vitro autoradiography in presence of MAO-B inhibitor L-deprenyl; assay type: ADME, tissue-based; settings: 1.5 h; procedure, shortened: as §1
Cortex [30] = experiment: Drug uptake in human cortex at 4 MBq/200 ml after 90 mins by in vitro autoradiography in presence of MAO-A ligand pirlindole; assay type: ADME, tissue-based; settings: 1.5 h; procedure, shortened: as §1
[31] = Drug uptake in human basal ganglia at 4 MBq/200 ml after 90 mins by in vitro autoradiography in presence of MAO-B inhibitor rasagiline; assay type: ADME; settings: 1.5 h; procedure, shortened: as §1
[32] = Drug uptake in human basal ganglia at 4 MBq/200 ml after 90 mins by in vitro autoradiography in presence of MAO-B inhibitor L-deprenyl; assay type: ADME; settings: 1.5 h; procedure, shortened: as §1
[33] = Drug uptake in human basal ganglia at 4 MBq/200 ml after 90 mins by in vitro autoradiography in presence of MAO-A ligand pirlindole; assay type: ADME; settings: 1.5 h; procedure, shortened: as §1
Cortex [34] = experiment: Drug uptake in human cortex at 4 MBq/200 ml after 90 mins by in vitro autoradiography in presence of MAO-B inhibitor rasagiline; assay type: ADME, tissue-based; settings: 1.5 h; procedure, shortened: as §1
[35] = Stability of the compound in PBS buffer at pH 7.4 up to 150 mins; assay type: physicochemical; settings: pH 7.4, 2.5 h
[36] = biological target: T1, Amine oxidase [flavin-containing] A (Homo sapiens, UniProt P21397); experiment: Inhibition of recombinant human MAO-A assessed as inhibition of kynuramine oxidation by spectrophotometry
T1 sequence (P21397 whole entry): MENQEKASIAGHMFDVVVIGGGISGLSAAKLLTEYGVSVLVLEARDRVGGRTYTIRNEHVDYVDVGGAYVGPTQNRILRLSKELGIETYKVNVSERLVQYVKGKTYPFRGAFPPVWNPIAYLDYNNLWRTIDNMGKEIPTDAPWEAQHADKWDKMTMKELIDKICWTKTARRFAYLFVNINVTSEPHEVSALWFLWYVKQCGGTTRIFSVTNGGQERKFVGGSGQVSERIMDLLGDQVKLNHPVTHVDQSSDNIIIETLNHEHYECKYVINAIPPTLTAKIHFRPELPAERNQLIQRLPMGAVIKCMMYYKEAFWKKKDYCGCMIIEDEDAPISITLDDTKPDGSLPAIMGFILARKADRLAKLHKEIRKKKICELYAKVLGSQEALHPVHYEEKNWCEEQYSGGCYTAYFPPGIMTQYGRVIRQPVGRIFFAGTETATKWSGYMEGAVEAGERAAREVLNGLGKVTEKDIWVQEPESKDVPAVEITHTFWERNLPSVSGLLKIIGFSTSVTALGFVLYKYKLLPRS

[37] = biological target: T2, Amine oxidase [flavin-containing] B (Homo sapiens, UniProt P27338); experiment: Inhibition of recombinant human MAO-B assessed as inhibition of kynuramine oxidation by spectrophotometry
T2 sequence (P27338 whole entry): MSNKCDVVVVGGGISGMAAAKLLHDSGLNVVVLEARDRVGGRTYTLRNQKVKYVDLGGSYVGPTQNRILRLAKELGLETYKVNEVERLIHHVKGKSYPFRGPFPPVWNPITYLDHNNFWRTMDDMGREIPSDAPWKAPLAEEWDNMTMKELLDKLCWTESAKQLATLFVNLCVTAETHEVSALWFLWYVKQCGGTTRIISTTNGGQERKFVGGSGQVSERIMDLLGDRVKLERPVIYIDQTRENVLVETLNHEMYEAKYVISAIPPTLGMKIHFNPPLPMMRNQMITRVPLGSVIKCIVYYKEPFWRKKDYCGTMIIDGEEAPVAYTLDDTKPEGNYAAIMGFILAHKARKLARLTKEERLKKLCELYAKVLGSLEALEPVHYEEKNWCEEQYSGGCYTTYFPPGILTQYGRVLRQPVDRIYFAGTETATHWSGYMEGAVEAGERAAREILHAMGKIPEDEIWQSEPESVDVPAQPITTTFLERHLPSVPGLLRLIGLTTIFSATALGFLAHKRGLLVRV

C#CCN(C)[C@H](C[18F])CC(C)C
Retention_time (Plasma [1]): 3.4 min
Drug uptake [2]: Not Active
Drug uptake [3]: Not Active
remaining at 2 h [4]: 12%
Drug uptake [5]: Active
Drug uptake [6]: Active
Drug uptake [7]: Active
Drug uptake [8]: Active
Drug uptake [9]: Not Active
Drug uptake [10]: Not Active
SUV (Brain): 250%
Drug uptake [11]: Active
Drug uptake [12]: Not Active
Drug uptake [13]: Not Active
remaining at 0.75 h [14]: 20%
Drug uptake [15]: Active
Drug uptake [16]: Active
Drug uptake [17]: Not Active
Drug uptake [18]: Not Active
Drug uptake [19]: Not Active
Drug uptake [20]: Active
Retention_time (Plasma [21]): 6.2 min
Drug uptake [22]: Not Active
Drug uptake (Thalamus): Active
Retention_time (Plasma [23]): 4.2 min
Drug uptake [24]: Active
Retention_time (Plasma [25]): 3.7 min
Retention_time (Plasma [26]): 2 min

C#CCN(C)[C@H](C[18F])Cc1ccco1
Drug uptake [2]: Not Active
Drug uptake [27]: Active
Drug uptake [3]: Not Active
Drug uptake [5]: Active
Drug uptake [8]: Active
Drug uptake (Cortex [28]): Active
Drug uptake [12]: Not Active
Drug uptake (Cortex [29]): Not Active
Drug uptake [13]: Not Active
Drug uptake (Cortex [30]): Active
Drug uptake [31]: Not Active
Drug uptake [15]: Active
Drug uptake [32]: Not Active
Drug uptake [24]: Active
Drug uptake [33]: Active
Drug uptake (Cortex [34]): Not Active

C#CCN(C)[C@H](C[19F])Cc1ccco1
Stability [35]: Stable

C#CCN(C)[C@H](C[19F])CC(C)C
Stability [35]: Stable

C#CCN(C)[C@H](CF)CC(C)C
IC50 [36]: > 2000 nM
IC50 [37]: 132 nM

C#CCN(C)[C@H](CF)CC(=C)C
IC50 [36]: > 2000 nM
IC50 [37]: 664 nM

C#CCN(C)[C@H](CF)Cc1ccco1
IC50 [36]: > 2000 nM
IC50 [37]: 208 nM
